# M5 ag: agonists of human muscarinic M5 receptor (CHRM5); AID 624037; CHO-K1 hM5 cells, Fluo-8 calcium fluorescence; 0% DMSO wells, 100% maximal acetylcholine response; hit rate 0.19% among 360,000; activation, % at 3 µM;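 active = activation above the run's mean over test compounds plus 3 SD, cut at about 23% in these data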;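 note: signal is peak over basal fluorescence ratio across the kinetic read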
# M1 ag: human M1 muscarinic receptor agonism; P11229; CHO-K1 hM1, Fluo-8 calcium fluorescence, agonist mode; 0% DMSO, 100% acetylcholine EC100; activation, % at 3 µM; hit rate 0.33% among 360,000; AID 588814;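 active = activation above the run's mean compound activation plus 3 SD, cut at about 16% in these data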;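 note: peak over basal fluorescence ratio within a 140 s kinetic read after compound addition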
# Target sequence (P11229 whole entry, looked up): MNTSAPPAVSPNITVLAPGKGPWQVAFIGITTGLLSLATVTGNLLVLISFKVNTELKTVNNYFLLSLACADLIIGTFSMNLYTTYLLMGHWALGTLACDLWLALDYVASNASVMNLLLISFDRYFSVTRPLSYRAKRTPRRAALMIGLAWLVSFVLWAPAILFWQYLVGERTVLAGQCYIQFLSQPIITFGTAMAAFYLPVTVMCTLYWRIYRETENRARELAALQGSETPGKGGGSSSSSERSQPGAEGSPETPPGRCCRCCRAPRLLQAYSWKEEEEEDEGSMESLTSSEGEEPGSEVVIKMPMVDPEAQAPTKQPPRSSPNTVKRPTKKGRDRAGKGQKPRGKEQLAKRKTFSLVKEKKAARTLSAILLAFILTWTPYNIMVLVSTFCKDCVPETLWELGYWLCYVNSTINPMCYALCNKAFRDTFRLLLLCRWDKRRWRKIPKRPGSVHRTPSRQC
# M1 PAM: human CHRM1 positive allosteric modulation; P11229; CHO-K1 hM1, Fluo-8 calcium fluorescence, ACh EC20; 0% = ACh EC20, 100% = maximal ACh; activation, % at 3 µM; hit rate 0.088% among 360,000; AID 588819; in the data active = activation above about 19%, passing the limit was not always enough
# CHRM5 antagonist: antagonists of human muscarinic M5 receptor (CHRM5) | hit rate 0.59% among 360,000 | P08912 | inhibition, % at 3 µM | CHO-hM5 cells, Fluo-8 calcium fluorescence, ACh EC80;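 active = inhibition above a per-plate cutoff, the mean of that plate's test compounds plus 3 SD, cut at about 27% in these data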;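 note: 0% = acetylcholine EC80 with DMSO and 100% = DMSO without agonist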
# M5 PAM: potentiates acetylcholine response at human M5 receptor | P08912 | hit rate 0.3% among 360,000 | CHO-K1 hM5, Fluo-8 calcium, ACh EC20 PAM; 0% = ACh EC20, 100% = ACh EC100 | activation, % at 3 µM;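 active = activation above the run cutoff, the mean activation of all test compounds plus 3 SD, cut at about 18% in these data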
#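 Measured by: Fluo-8 calcium fluorescence; material: human M5 receptor in CHO-K1 cells; schedule: Post-acetylcholine fluorescence recording 140 s; benchmarks: low control EC20 acetylcholine (0%), high control EC100 acetylcholine (100%); read-out: Max/basal fluorescence ratio as % of EC20–EC100 ACh window; compound: single dose, 3 µM nominal final test concentration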
# CHRM1 antagonist: human CHRM1 antagonism; P11229; CHO-K1 hM1, Fluo-8 calcium fluorescence, ACh EC80 antagonist; inhibition, % at 3 µM; hit rate 1.3% among 360,000; AID 588852;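 active = percent inhibition above its own plate's cutoff, namely the mean of that plate's compound wells plus 3 SD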;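 note: peak over basal fluorescence ratio during 140 s after agonist addition; 0% = ACh EC80 plus DMSO and 100% = DMSO alone without agonist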
# * hit, by the source's call; x = no result shown. The list is not random: actives were taken first. Their share in the collection is about 2%.
SMILES,M5 ag,M1 ag,M1 PAM,CHRM5 antagonist,M5 PAM,CHRM1 antagonist
CCN1C(c2ccc(F)cc2)=CS/C1=C(/C#N)c1nnc2n1-c1ccccc1SC2,2,-2,-14,1,-9,4
Cn1c(CC(O)c2nc3ccccc3n2C)nc2ccccc21 (stereo not given),1,-2,4,6,0,-6
CCCCc1nc2cc(C(=O)NCc3cn(C)nc3C)ccc2o1,-2,1,-2,15,-7,10
CCCCN1CCc2[nH]c(=S)[nH]c(=O)c2C1,2,-3,25*,1,2,-20
CC1=NN(c2ccccc2)C(=O)/C1=C\C=C1/N(C)c2ccccc2C1(C)C,36*,23*,-12,18,-16,26*
CCc1nonc1NC(=O)c1oc2cc(C)c(Cl)cc2c1C,-3,-1,2,-17,25*,-4
COC(=O)c1ccc(CN2CCCCC2)cc1,1,27*,-9,-10,5,26
COc1ccc(-c2cc(C(F)(F)F)nc(S(=O)(=O)CCCC(=O)Nc3cccc(O)c3)n2)cc1OC,-1,-9,-10,27*,-11,8
Cn1c(SCc2cccc([N+](=O)[O-])c2)nc2ccccc2c1=O,5,0,-13,11,-11,36*
CCn1cc(C(=O)NC2CCCc3c2cnn3-c2cccc(C)c2C)cn1 (stereo not given),4,3,-8,27,-20,31*
COc1ccc(-n2nnnc2C(c2cccs2)N2CCN(C/C=C/c3ccccc3)CC2)cc1 (stereo not given),-7,-7,-25,47*,-23,55*
COc1ccc(C2c3c(nc[nH]c3=O)Oc3nc[nH]c(=O)c32)cc1,-3,-4,8,-1,-2,-7
CN(C)CCCOc1ccc(Cl)cc1Br,-9,-8,-5,9,-8,3
COc1ccc(CC(=O)OCC(=O)Nc2ccc3[nH]c(=O)[nH]c3c2)cc1OC,0,-2,11,8,-2,-18
C/C(=N\NC(=O)c1cc2ccccc2cc1O)c1ccccn1,0,2,29*,-14,12,-22
CCOC(=O)c1cc(S(=O)(=O)N(C)Cc2ccccc2)cn1C,-2,-2,-14,6,-7,16
Cc1ccccc1N=C/C=C1\N(C)c2ccccc2C1(C)C,0,-1,-7,1,-4,25*
C[C@@H]1CN([C@@H](C)CO)C(=O)CCCn2nncc2CO[C@H]1CN(C)C(=O)c1ccccc1,0,-3,9,-1,6,-12
CCOC(=O)C1(CC2CC2)CCN(Cc2cn(C)c3ccccc23)CC1,-7,-11,-24,10,-10,32*
COc1cccc(-c2c(C(=O)N/N=C(\C)c3ccncc3)nnn2-c2nonc2N)c1,7,3,3,-15,5,-9
CCCCCC[N+](C)(C)CCSSCC[N+](C)(C)CCCCCC,-5,-8,10,9,2,-9
CCOC(=O)C1CCCN(C(=O)c2cc(-c3ccncc3)nc3ccccc23)C1 (stereo not given),4,1,6,3,-5,-10
COc1ccc(N2CCN(CC(=O)Nc3c(C)cccc3C)CC2)cc1,1,1,5,8,-3,-7
O=C(OCn1nnc2ccccc2c1=O)c1ccc(S(=O)(=O)N2CCOCC2)cc1,-4,-4,5,1,-5,-4
Cc1cc(C(=O)CN2C(=O)NC(C)(c3ccc(F)c(F)c3)C2=O)c(C)n1C1CC1 (stereo not given),22,22*,5,1,-2,-7
CCN(CC)CCn1c(NCc2cccc(OC)c2OC)nc2ccccc21,-5,-5,0,31*,-11,-1

# Screening data deposited in PubChem BioAssay by The Scripps Research Institute Molecular Screening Center.
